Laboratory results as given in BindingDB's records for doi:10.1021/jm0003900 (Ferring Research Institute, 2001).
*1 amine or outer side, *2 acyl side, *3 side chain or, on linkers, in order; H or OH if unused. Where a SMILES comes first, the peptide text is derived from it. [ ]: non-standard residue; d: D form. Phe(4-NH(5-NH2triazol-3-yl)) = Nc1nc(Nc2ccc(C[C@H](N)C(=O)O)cc2)n[nH]1; X1 = Nc1nc(Nc2ccc(C[C@@H](N[*:1])C(=O)[*:2])cc2)n[nH]1; dPhe(4-Cl) = N[C@H](Cc1ccc(Cl)cc1)C(=O)O; d2Nal = N[C@H](Cc1ccc2ccccc2c1)C(=O)O; Lys(iPr) = CC(C)NCCCC[C@H](N)C(=O)O; d3Pal = N[C@H](Cc1cccnc1)C(=O)O

Biological target: T1, Gonadotropin-releasing hormone receptor (Homo sapiens, UniProt P30968)
T1 sequence (P30968 whole entry): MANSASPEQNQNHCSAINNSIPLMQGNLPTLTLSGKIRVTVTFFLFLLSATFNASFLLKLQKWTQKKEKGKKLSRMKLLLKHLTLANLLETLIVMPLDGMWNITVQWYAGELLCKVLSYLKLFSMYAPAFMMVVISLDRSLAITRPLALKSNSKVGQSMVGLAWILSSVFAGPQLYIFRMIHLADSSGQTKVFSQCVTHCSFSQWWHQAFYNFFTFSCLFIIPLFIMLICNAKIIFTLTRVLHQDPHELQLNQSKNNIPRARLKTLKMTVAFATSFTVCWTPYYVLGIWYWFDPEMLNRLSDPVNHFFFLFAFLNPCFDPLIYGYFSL
Assay: Competitive antagonism of GnRH-induced response in the reporter gene assay
Procedure, shortened: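 Same HEK293 human GnRH receptor luciferase reporter cells. Seven-point GnRH curve (10 µM to 10 pM final) run in duplicate without or with four to five increasing compound concentrations (10 min preincubation, 37 °C), then 5 h and luminescence. GnRH EC50 at each level by four-parameter logistic fit, giving pA2; mean of two determinations in duplicate.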

Row | SMILES | Kd
1 | CC(=O)Nc1ccc(C[C@@H](NC(=O)[C@H](Cc2ccc(NC(=O)C3CNC(=O)N3)cc2)NC(=O)[C@H](CO)NC(=O)[C@@H](Cc2cccnc2)NC(=O)[C@@H](Cc2ccc(Cl)cc2)NC(=O)[C@@H](Cc2ccc3ccccc3c2)NC(C)=O)C(=O)N[C@@H](CC(C)C)C(=O)N[C@@H](CCCCNC(C)C)C(=O)N2CCC[C@H]2C(=O)N[C@H](C)C(N)=O)cc1 (stereo partly drawn) [Ac-D-Nal-[D-(pCl)Phe]-D-Pal-Ser-[Aph(Imz)]-D-[Aph(Ac)]-Leu-ILys-Pro-DAla-NH2] | 0.631 nM
2 | CC(=O)N[C@H](Cc1ccc2ccccc2c1)C(=O)N[C@H](Cc1ccc(Cl)cc1)C(=O)N[C@H](Cc1cccnc1)C(=O)N[C@@H](CO)C(=O)N[C@@H](Cc1ccc(Nc2n[nH]c(N)n2)cc1)C(=O)N[C@H](Cc1ccc(Nc2n[nH]c(N)n2)cc1)C(=O)N[C@@H](CC(C)C)C(=O)N[C@@H](CCCCNC(C)C)C(=O)N1CCC[C@H]1C(=O)N[C@H](C)C(N)=O [Ac-D-Nal-[D-(pCl)Phe]-D-Pal-Ser-[Aph(Atz)]-D-[Aph(Atz)]-Leu-ILys-Pro-DAla-NH2] (Ac-[d2Nal][dPhe(4-Cl)][d3Pal]S[Phe(4-NH(5-NH2triazol-3-yl))][X1]L[Lys(iPr)]P[dA]-NH2) | 1.58 nM
